Experimental findings from ChEMBL document CHEMBL1125195, “Novel compounds possessing potent cAMP and cGMP phosphodiesterase inhibitory activity. Synthesis and cardiovascular effects of a series of imidazo[1,2-a]quinoxalinones and imidazo[1,5-a]quinoxalinones and their aza analogues” (J Med Chem, 1991) are described below.

Structures are written as SMILES. The source made the active and inactive calls. The calls are words filed in the database; no cut-off is given here.

The IC50 is the point on the concentration scale where inhibition reaches its midpoint. By EC50 is commonly meant the midpoint of the concentration-response curve.

Assay [1] is described as follows: In vitro increase in contractile force in ferret papillary muscle strips. It is filed as functional, Mustela putorius furo, Muscle tissue. In short, it runs like this:
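Ferret papillary muscle; value is drug concentration (μM) giving a 20% rise in contractile force. Mean of at least two determinations, ranges within ±10%. Inotropic effect also tested with 1 μM propranolol co-administered. NR means not reached at 100 μM.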

Assay [2] in a line: Inhibition of crude cAMP phosphodiesterase from canine […]. More on the design: species or system Canis lupus familiaris. In short, it runs like this: (§1)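 Crude homogenates: cAMP PDE from canine cardiac tissue, cGMP PDE from canine thoracic aorta. Value is drug concentration (μM) giving 50% inhibition. Mean of at least three determinations, ranges within ±10%.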
For assay [3], the species on record is Canis familiaris. The experiment in a line: In vitro vascular relaxation in canine coronary arteries precontracted with prostaglandin F2alpha. The assay is classed as functional. As to conditions: Canis lupus familiaris. In short, it runs like this: (§2)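 Isolated vessels in warm PSS. Arteries constricted with prostaglandin F2α, veins with phenylephrine. Cumulative drug challenges, each added after relaxation plateaued. Delta force is expressed as % of agonist actual force (total minus basal) and as % of maximal relaxation. EC50 is found by linear interpolation between the points bracketing 50% relaxation. Afterwards tissues were rinsed every 10 min, reconstricted, and challenged with acetylcholine (arteries) or thrombin (veins).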

The species entered for assay [4] is Canis familiaris. The assay can be described thus: In vitro vascular relaxation in canine mesenteric veins precontracted with phenylephrine. The assay is classed as functional. As to conditions: Canis lupus familiaris, Mesenteric vein. In short, it runs like this: as §2
The nature of assay [5]: Inhibition of crude cGMP phosphodiesterase from canine thoracic aorta. The assay is classed as tissue-based, Canis lupus familiaris. An outline of the steps:
as §1

Assay [6] concerns Canis familiaris. The assay can be described thus: Percent change in mean arterial blood pressure after intravenous administration in anesthetized dogs at 0.3 mg/kg. It is filed as functional, Canis lupus familiaris. In short, it runs like this: (§3)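 Anesthetized dogs, drug given intravenously at the stated dose. Percent change recorded in LV dP/dt (contractile force), heart rate and mean arterial pressure. Mean of at least four determinations; LV dP/dt ranges within ±10%.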

Assay [7] can be described thus: Inhibition of crude cGMP phosphodiesterase from canine thoracic aorta (NR = no effect at 100 ug). It is filed as tissue-based, Canis lupus familiaris. An outline of the steps:
(§4)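 Crude PDEs from canine tissue homogenates: cAMP enzyme from cardiac tissue, cGMP enzyme from thoracic aorta. Value is drug concentration (μM) causing 50% inhibition. Mean of at least three determinations, ranges within ±10%.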

Assay [8] deals with Canis familiaris. The experiment in a line: Percent change heart rate after intravenous administration in anesthetized dogs at 0.3 mg/kg (NC<10%). The assay is classed as functional, Canis lupus familiaris. An outline of the steps: as §3
Assay [9] deals with Canis familiaris. The experiment in a line: Percent change in left ventricle contractile force in anesthetized dogs after intravenous administration at 0.3 mg/kg. It is filed as functional, Canis lupus familiaris, Heart left ventricle. An outline of the steps:
as §3

For another assay, the species on record is Mustela putorius furo. The assay can be described thus: In vitro increase in contractile force in ferret papillary muscle strips (NR = not reached at 100 ug). As to conditions: Muscle tissue. It is filed as functional, tissue-based. In short, it runs like this: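 Ferret papillary muscle contractile force measured in vitro; value is drug concentration (μM) giving a 20% rise in contractile force. Inotropic effect also tested with 1 μM propranolol coadministered. Mean of at least two determinations, ranges within ±10%.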

The test system of assay [10] is Canis familiaris. The assay can be described thus: Percent change in heart rate after intravenous administration in anesthetized dogs at 3.0 mg/kg (NC<10%). The assay is classed as functional, Canis lupus familiaris. In short, it runs like this: as §3
Assay [11] deals with Canis familiaris. The experiment in a line: Percent change heart rate after intravenous administration in anesthetized dogs at 1.0 mg/kg. It is filed as functional, Canis lupus familiaris. In short, it runs like this:
as §3

Assay [12] in a line: Inhibition of crude cAMP phosphodiesterase from canine […] (NR = no effect at 100 ug). More on the design: species or system Canis lupus familiaris. In short, it runs like this:
as §4

Assay [13] deals with Canis familiaris. The assay can be described thus: Percent change in mean arterial blood pressure after intravenous administration in anesthetized dogs at 3.0 mg/kg. It is filed as functional, Canis lupus familiaris. An outline of the steps:
as §3

Assay [14] deals with Canis familiaris. The assay can be described thus: Percent change in left ventricle contractile force in anesthetized dogs after intravenous administration at 3.0 mg/kg. The assay is classed as functional, Canis lupus familiaris, Heart left ventricle. In short, it runs like this: as §3
In assay [15] the test system is Canis familiaris. The experiment in a line: Percent change in mean arterial blood pressure after intravenous administration in anesthetized dogs at 1.0 mg/kg. The assay is classed as functional, Canis lupus familiaris. In short, it runs like this: as §3
For assay [16], the system named is Canis familiaris. The assay can be described thus: Percent change in left ventricle contractile force in anesthetized dogs after intravenous administration at 1.0 mg/kg. It is filed as functional, Canis lupus familiaris, Heart left ventricle. An outline of the steps:
as §3

Assay [17] concerns Canis familiaris. The experiment in a line: Percent change heart rate after intravenous administration in anesthetized dogs at 0.1 mg/kg. The assay is classed as functional, Canis lupus familiaris.
For assay [18], the system named is Canis familiaris. The experiment in a line: Percent change in mean arterial blood pressure after intravenous administration in anesthetized dogs at 0.1 mg/kg (NC<10%). The assay is classed as functional, Canis lupus familiaris.
In assay [19] the test system is Canis familiaris. The assay can be described thus: Percent change in left ventricle contractile force in anesthetized dogs after intravenous administration at 0.1 mg/kg. It is filed as functional, Canis lupus familiaris, Heart left ventricle.
The test system of assay [20] is Canis familiaris. The experiment in a line: Percent change in heart rate after intravenous administration in anesthetized dogs at 0.3 mg/kg. The assay is classed as functional, Canis lupus familiaris.
In assay [21] the test system is Canis familiaris. The assay can be described thus: Percent change in mean arterial blood pressure after intravenous administration in anesthetized dogs at 1.0 mg/kg (NC<10%). It is filed as functional, Canis lupus familiaris.

In assay [1], `Oc1nc2ccc(-n3ccnc3)cc2n2ccnc12` displayed a CFC20 of 3.1 µM. Moreover, the results for the 50% inhibitory concentration (IC50) in assay [2] and in assay [5] were 6 µM and 13 µM, respectively. For the same molecule, the EC50 in the assay listed under Canis familiaris [3] is 28 µM; in the assay listed under Canis familiaris [4] it was 3.1 µM.

`CCc1nc(C)cn1-c1ccc2nc(O)c3c(C)nc(CC)n3c2c1`: the CFC20 in assay [1] came out at 1 µM. Further, the figures for the IC50 in [2] and in assay [5] were 0.4 µM and 0.3 µM, respectively. Further, the results for the EC50 in the assay listed under Canis familiaris [3] and in the assay filed under Canis familiaris [4] were 0.5 µM and 0.1 µM, respectively.

`Oc1nc2ccc(-n3ccnc3)nc2n2ccnc12`: in assay [1], the CFC20 is 0.5 µM. Besides, the IC50 in assay [2] is 5 µM; in [5], 39 µM. For the same molecule, the EC50 worked out at 14 µM in the assay filed under Canis familiaris [3] and 9.3 µM in the assay filed under Canis familiaris [4].

Consider `O=[N+]([O-])OCC(CO[N+](=O)[O-])O[N+](=O)[O-]` [NITROGLYCERIN], for which the Delta is reported as -20% with Canis familiaris [6]; <10% in the assay on Canis familiaris [8]; -9% in the assay on Canis familiaris [9]; <10% with Canis familiaris [10]; <10% in the assay on Canis familiaris [11]; -39% with Canis familiaris [13]. Moreover, the Delta is recorded as -17% in the assay with Canis familiaris [14], -30% in the assay with Canis familiaris [15] and -14% in the assay with Canis familiaris [16]. In addition, the half-maximal inhibitory concentration (IC50) entry in assay [7] and in assay [12] was “Not Active” each time. For the same molecule, in the assay listed under Mustela putorius furo, the CFC20 result is “inactive”. The results for the EC50 in the assay listed under Canis familiaris [3] and in the assay filed under Canis familiaris [4] were 0.01 µM and 0.007 µM, respectively.

Molecule `CCc1nc(C)c2c(=O)n(C)c3ccccc3n12` displayed a CFC20 in [1] of 2.3 µM. In addition, the IC50 in [2] amounted to 18 µM; in assay [5] it was 17 µM. The values for the EC50 in the assay listed under Canis familiaris [3] and in the assay filed under Canis familiaris [4] were 12 µM and 3.8 µM, respectively.

For the molecule `CCc1nc(C)c2c(O)nc3ccc(N4CCOCC4)cc3n12`, in assay [1], the CFC20 came to 0.5 µM. Besides, the IC50 was 0.8 µM in [2] and 0.9 µM in assay [5]. In addition, the EC50 in the assay filed under Canis familiaris [3] is 0.7 µM; in the assay listed under Canis familiaris [4], 0.05 µM.

Consider `CCc1ncc2c(O)nc3ccncc3n12`, for which, in assay [1], the CFC20 was determined as 0.3 µM. The IC50 in assay [2] and in assay [5] was 5 µM each time. Moreover, the EC50 turned out to be 5.2 µM in the assay filed under Canis familiaris [3] and 2.2 µM in the assay listed under Canis familiaris [4].

The molecule `CCc1ncc2c(O)nc3ccc(-n4ccnc4)cc3n12` registered a CFC20 in assay [1] of 1.2 µM. The values for the IC50 in [2] and in [5] were 2 µM and 3 µM, respectively. Further, the values for the EC50 in the assay listed under Canis familiaris [3] and in the assay listed under Canis familiaris [4] were 5.3 µM and 0.3 µM, respectively.

Regarding `CC(C)Cn1c(=O)n(C)c(=O)c2nc[nH]c21` [ISOBUTYLMETHYLXANTHINE], the Delta in the assay with Canis familiaris [17] is 17%; in the assay on Canis familiaris [18], <10%; with Canis familiaris [9], 41%; in the assay on Canis familiaris [19], 25%; in the assay with Canis familiaris [11], 45%; in the assay on Canis familiaris [20] it was 32%. Also, the Delta is <10% in the assay on Canis familiaris [21], -18% with Canis familiaris [15] and 69% in the assay with Canis familiaris [16]. Further, the CFC20 in assay [1] stood at 1.5 µM. The IC50 came out at 20 µM in assay [2] and 28 µM in [5]. Besides, the values for the EC50 in the assay filed under Canis familiaris [3] and in the assay listed under Canis familiaris [4] were 5.5 µM and 1 µM, respectively.

With `CCc1nc(C)c2c(N)nc3ccccc3n12`, the IC50 in assay [2] was 22 µM; in assay [5] it was 38 µM. Moreover, the results for the EC50 in the assay filed under Canis familiaris [3] and in the assay filed under Canis familiaris [4] were 11 µM and 3.4 µM, respectively.
